Assay results taken from ChEMBL document CHEMBL3734675, “Synthesis, antimycobacterial and antibacterial activity of fluoroquinolone derivatives containing an 3-alkoxyimino-4-(cyclopropylanimo)methylpyrrolidine moiety” (2015).
In brackets after ≈: the same amount, converted by molar mass.

Key:
Assay type in all cases: functional
Enterococcus faecium [1] = experiment: Antibacterial activity against Enterococcus faecium 14-6 after 18 to 24 hrs by two-fold serial dilution method
In short: (§1)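 Twofold serial dilution in agar media against Gram-positive and Gram-negative strains. Plates incubated at 35 °C for 18–24 h. MIC read as the lowest compound concentration giving complete inhibition of bacterial growth.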

Escherichia coli [2] = experiment: Antibacterial activity against Escherichia coli 14-2 after 18 to 24 hrs by two-fold serial dilution method; in short: as §1
Staphylococcus aureus [3] = experiment: Antibacterial activity against methicillin-resistant Staphylococcus aureus 14-4 after 18 to 24 hrs by two-fold serial dilution method
In short: (§2)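 Agar media, standard twofold serial dilution. MIC is the lowest concentration giving complete inhibition of bacterial growth after incubation at 35 °C for 18–24 h. Ciprofloxacin and levofloxacin were run as comparators.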

Enterococcus faecalis [4] = experiment: Antibacterial activity against Enterococcus faecalis 14-2 after 18 to 24 hrs by two-fold serial dilution method; in short: as §1
[5] = test system: Staphylococcus epidermidis; experiment: Antibacterial activity against methicillin-resistant Staphylococcus epidermidis 14-21 after 18 to 24 hrs by two-fold serial dilution method; in short: as §2
Pseudomonas aeruginosa [6] = experiment: Antibacterial activity against Pseudomonas aeruginosa 14-9 after 18 to 24 hrs by two-fold serial dilution method; in short: as §1
Staphylococcus aureus [7] = experiment: Antibacterial activity against methicillin-resistant Staphylococcus aureus 14-5 after 18 to 24 hrs by two-fold serial dilution method; in short: as §2
Pseudomonas aeruginosa [8] = experiment: Antibacterial activity against Pseudomonas aeruginosa 14-16 after 18 to 24 hrs by two-fold serial dilution method; in short: as §1
Klebsiella pneumoniae [9] = experiment: Antibacterial activity against extended-spectrum beta-lactamase producing Klebsiella pneumoniae 14-18 after 18 to 24 hrs by two-fold serial dilution method; in short: as §1
Klebsiella pneumoniae [10] = experiment: Antibacterial activity against Klebsiella pneumoniae 14-2 after 18 to 24 hrs by two-fold serial dilution method; in short: as §1
[11] = test system: Mycobacterium tuberculosis; experiment: Antimycobacterial activity against Mycobacterium tuberculosis H37Rv ATCC 27294 incubated for 7 days by microplate Alamar Blue assay; details: H37Rv ATCC 27294, 168 h
In short: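 Fluorescence read-out. MIC is the lowest concentration that reduces fluorescence by at least 90% relative to the mean of replicate bacterium-only controls. Isoniazid and rifampicin were included as reference drugs.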

Escherichia coli [12] = experiment: Antibacterial activity against extended-spectrum beta-lactamase producing Escherichia coli 14-2 after 18 to 24 hrs by two-fold serial dilution method; in short: as §1
[13] = test system: Staphylococcus epidermidis; experiment: Antibacterial activity against methicillin-sensitive Staphylococcus epidermidis 14-2 after 18 to 24 hrs by two-fold serial dilution method; in short: as §1
Pseudomonas aeruginosa [14] = experiment: Antibacterial activity against Pseudomonas aeruginosa 14-15 after 18 to 24 hrs by two-fold serial dilution method; in short: as §1
Staphylococcus aureus [15] = experiment: Antibacterial activity against Staphylococcus aureus CMCC 26003 after 18 to 24 hrs by two-fold serial dilution method; in short: as §1
Pseudomonas aeruginosa [16] = experiment: Antibacterial activity against Pseudomonas aeruginosa 14-14 after 18 to 24 hrs by two-fold serial dilution method; in short: as §1
[17] = test system: Staphylococcus epidermidis; experiment: Antibacterial activity against methicillin-resistant Staphylococcus epidermidis 14-39 after 18 to 24 hrs by two-fold serial dilution method; in short: as §2
Staphylococcus aureus [18] = experiment: Antibacterial activity against methicillin-sensitive Staphylococcus aureus 14-4 after 18 to 24 hrs by two-fold serial dilution method; in short: as §1
[19] = test system: Staphylococcus epidermidis; experiment: Antibacterial activity against methicillin-resistant Staphylococcus epidermidis 14-37 after 18 to 24 hrs by two-fold serial dilution method; in short: as §2
Klebsiella pneumoniae [20] = experiment: Antibacterial activity against extended-spectrum beta-lactamase producing Klebsiella pneumoniae 14-17 after 18 to 24 hrs by two-fold serial dilution method; in short: as §1
Enterococcus faecium [21] = experiment: Antibacterial activity against Enterococcus faecium 14-2 after 18 to 24 hrs by two-fold serial dilution method; in short: as §1
[22] = test system: Staphylococcus epidermidis; experiment: Antibacterial activity against methicillin-resistant Staphylococcus epidermidis 14-22 after 18 to 24 hrs by two-fold serial dilution method; in short: as §2
Enterococcus faecium [23] = experiment: Antibacterial activity against Enterococcus faecium 14-5 after 18 to 24 hrs by two-fold serial dilution method; in short: as §1
Escherichia coli [24] = experiment: Antibacterial activity against extended-spectrum beta-lactamase producing Escherichia coli 14-1 after 18 to 24 hrs by two-fold serial dilution method; in short: as §1
Escherichia coli [25] = experiment: Antibacterial activity against Escherichia coli 14-1 after 18 to 24 hrs by two-fold serial dilution method; in short: as §1
Klebsiella pneumoniae [26] = experiment: Antibacterial activity against Klebsiella pneumoniae 14-1 after 18 to 24 hrs by two-fold serial dilution method; in short: as §1
Klebsiella pneumoniae [27] = experiment: Antibacterial activity against Klebsiella pneumoniae 14-4 after 18 to 24 hrs by two-fold serial dilution method; in short: as §1
Klebsiella pneumoniae [28] = experiment: Antibacterial activity against extended-spectrum beta-lactamase producing Klebsiella pneumoniae 14-19 after 18 to 24 hrs by two-fold serial dilution method; in short: as §1
Streptococcus pneumoniae = experiment: Antibacterial activity against methicillin-resistant Streptococcus pneumoniae ATCC 19615 after 18 to 24 hrs by two-fold serial dilution method; in short: as §2
Klebsiella pneumoniae [29] = experiment: Antibacterial activity against Klebsiella pneumoniae 14-3 after 18 to 24 hrs by two-fold serial dilution method; in short: as §1
Enterococcus faecalis [30] = experiment: Antibacterial activity against Enterococcus faecalis 14-1 after 18 to 24 hrs by two-fold serial dilution method; in short: as §1
Staphylococcus aureus [31] = experiment: Antibacterial activity against methicillin-sensitive Staphylococcus aureus 14-1 after 18 to 24 hrs by two-fold serial dilution method; in short: as §1
Escherichia coli [32] = experiment: Antibacterial activity against Escherichia coli ATCC 25922 after 18 to 24 hrs by two-fold serial dilution method; in short: as §1
Staphylococcus aureus [33] = experiment: Antibacterial activity against methicillin-sensitive Staphylococcus aureus 14-3 after 18 to 24 hrs by two-fold serial dilution method; in short: as §1
Pseudomonas aeruginosa [34] = experiment: Antibacterial activity against Pseudomonas aeruginosa ATCC 27853 after 18 to 24 hrs by two-fold serial dilution method; in short: as §1

| SMILES | MIC (Enterococcus faecium [1]) [µg/mL] | MIC (Escherichia coli [2]) [µg/mL] | MIC (Staphylococcus aureus [3]) [µg/mL] | MIC (Enterococcus faecalis [4]) [µg/mL] | MIC [5] [µg/mL] | MIC (Pseudomonas aeruginosa [6]) [µg/mL] | MIC (Staphylococcus aureus [7]) [µg/mL] | MIC (Pseudomonas aeruginosa [8]) [µg/mL] | MIC (Klebsiella pneumoniae [9]) [µg/mL] | MIC (Klebsiella pneumoniae [10]) [µg/mL] | MIC90 [11] [µg/mL] | MIC (Escherichia coli [12]) [µg/mL] | MIC [13] [µg/mL] | MIC (Pseudomonas aeruginosa [14]) [µg/mL] | MIC (Staphylococcus aureus [15]) [µg/mL] | MIC (Pseudomonas aeruginosa [16]) [µg/mL] | MIC [17] [µg/mL] | MIC (Staphylococcus aureus [18]) [µg/mL] | MIC [19] [µg/mL] | MIC (Klebsiella pneumoniae [20]) [µg/mL] | other results |
| --- | --- | --- | --- | --- | --- | --- | --- | --- | --- | --- | --- | --- | --- | --- | --- | --- | --- | --- | --- | --- | --- |
| CO/N=C1/CN(c2nc3c(cc2F)c(=O)c(C(=O)O)cn3[C@@H]2C[C@@H]2F)CC1CNC1CC1 (stereo not given in full) | 64 (≈ 143 µM) | > 128 | > 128 | 0.5 (≈ 1.12 µM) | 32 (≈ 71.5 µM) | 8 (≈ 17.9 µM) | 8 (≈ 17.9 µM) | 32 (≈ 71.5 µM) | 32 (≈ 71.5 µM) | 64 (≈ 143 µM) | 1.25 (≈ 2.79 µM) | > 128 | > 128 | 64 (≈ 143 µM) | < 0.008 | 32 (≈ 71.5 µM) | 32 (≈ 71.5 µM) | 16 (≈ 35.8 µM) | 64 (≈ 143 µM) | 32 (≈ 71.5 µM) | MIC (Enterococcus faecium [21]): 16 µg/mL (≈ 35.8 µM); MIC [22]: 16 µg/mL (≈ 35.8 µM); MIC (Enterococcus faecium [23]): 32 µg/mL (≈ 71.5 µM); MIC (Escherichia coli [24]): 16 µg/mL (≈ 35.8 µM); MIC (Escherichia coli [25]): > 128 µg/mL; MIC (Klebsiella pneumoniae [26]): 64 µg/mL (≈ 143 µM); MIC (Klebsiella pneumoniae [27]): > 128 µg/mL; MIC (Klebsiella pneumoniae [28]): 64 µg/mL (≈ 143 µM); MIC (Streptococcus pneumoniae): 4 µg/mL (≈ 8.94 µM); MIC (Klebsiella pneumoniae [29]): > 128 µg/mL; MIC (Enterococcus faecalis [30]): 128 µg/mL (≈ 286 µM); MIC (Staphylococcus aureus [31]): 8 µg/mL (≈ 17.9 µM); MIC (Escherichia coli [32]): 4 µg/mL (≈ 8.94 µM); MIC (Staphylococcus aureus [33]): 8 µg/mL (≈ 17.9 µM); MIC (Pseudomonas aeruginosa [34]): 8 µg/mL (≈ 17.9 µM) |
| Nc1nc(-n2cc(C(=O)O)c(=O)c3cc(F)c(N4C/C(=N/OCc5ccccc5)C(CNC5CC5)C4)nc32)c(F)cc1F (stereo not given) | 128 (≈ 216 µM) | > 128 | 64 (≈ 108 µM) | 8 (≈ 13.5 µM) | 64 (≈ 108 µM) | 128 (≈ 216 µM) | 8 (≈ 13.5 µM) | 128 (≈ 216 µM) | > 128 | 128 (≈ 216 µM) | > 32 | > 128 | 128 (≈ 216 µM) | 128 (≈ 216 µM) | 0.015 (≈ 0.0253 µM) | 128 (≈ 216 µM) | 64 (≈ 108 µM) | 32 (≈ 53.9 µM) | 128 (≈ 216 µM) | 128 (≈ 216 µM) | MIC (Enterococcus faecium [21]): 64 µg/mL (≈ 108 µM); MIC [22]: 128 µg/mL (≈ 216 µM); MIC (Enterococcus faecium [23]): 64 µg/mL (≈ 108 µM); MIC (Escherichia coli [24]): 64 µg/mL (≈ 108 µM); MIC (Escherichia coli [25]): > 128 µg/mL; MIC (Klebsiella pneumoniae [26]): 64 µg/mL (≈ 108 µM); MIC (Klebsiella pneumoniae [27]): > 128 µg/mL; MIC (Klebsiella pneumoniae [28]): 128 µg/mL (≈ 216 µM); MIC (Streptococcus pneumoniae): 16 µg/mL (≈ 27 µM); MIC (Klebsiella pneumoniae [29]): > 128 µg/mL; MIC (Enterococcus faecalis [30]): 64 µg/mL (≈ 108 µM); MIC (Staphylococcus aureus [31]): 16 µg/mL (≈ 27 µM); MIC (Escherichia coli [32]): 8 µg/mL (≈ 13.5 µM); MIC (Staphylococcus aureus [33]): 32 µg/mL (≈ 53.9 µM); MIC (Pseudomonas aeruginosa [34]): 128 µg/mL (≈ 216 µM) |
